This series relates to MS2 coat protein. The experiment in a line: apparent Kd, MS2 coat protein; higher = weaker binding; RNA-MaP array; tryptophan 2.4 mM where present. The essentials:
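In 100 mM Tris-HCl pH 7.5, 80 mM KCl, 4 mM MgCl2, BSA, DTT, yeast tRNA and Tween-20, SNAP-549-labelled MS2 coat protein was titrated from 0.7 or 1.5 nM, doubling to 3 µM, over designs transcribed by stalled E. coli RNA polymerase on Illumina sequencing-chip clusters. This was done first without ligand, then with ligand held constant. After green signal was normalised to red-channel RNA signal and control-cluster median Fmax, the apparent Kd was taken as the median of filtered per-cluster binding-curve fits.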

Where [1] appears, read: designed as: OFF switch for tryptophan, no ligand.
Setting [2] is: ligand present: tryptophan, designed as: OFF switch for tryptophan.
The mark [3] stands for this setting: designed as: ON switch for tryptophan, no ligand.
Setting [4] is: ligand present: tryptophan, designed as: ON switch for tryptophan.

Consider “CACAUUUUUAGAAGGGCGGUUUCACUCCUGCGAGGACCGGUACGGCCGCCACUCGACAUGAGGAUCACCCAUGUGGAGAAGUUAG”, for which the apparent Kd (commonly a dissociation constant that holds for the conditions of the assay) worked out at 20.5 nM under setting [1] and 110 nM under setting [2].

“UUACACAUCUCGGCCGCCACUGGCUUCAAAAUAAUGUGUACAUGAGGAUCACCCAUGUCCGAGCUCAGGACCGGGAGCAAAGAAG”: the “apparent Kd” value was found to be 26.7 nM under setting [3] and 27.1 nM under setting [4].

As to “UUAUAAGUACCGGUCCUCAGAUCCUCAUGACGAGGACCGGUACGGCCGCCACUCGAAACAUGAGGAUCACCCAUGUAAUAAUAAC”, the “apparent Kd” value came to 37.2 nM under setting [1] and 18.2 nM under setting [2].

Consider “ACGGAUCGGAAACGAUCCGCGGCGCGGGUGCGAGGACCGGUACGGCCGCCACUCGGGUAACAUGAGGAUCACCCAUGUCCGAUUU”, for which the “apparent Kd” value is, setting by setting: under setting [1], 101 nM; under setting [2], 304 nM.

On to “AGCCACUCGAGUGAUCCUCACGAGUGGCUACGAGGACCGGUACGGCCGCCACUCGAAUUAACAUGAGGAUCACCCAUGUAAUCUA”, for which the “apparent Kd” value under setting [3] came to 81 nM and the “apparent Kd” value under setting [4] was 53.8 nM.

With “AGGUACAGCAGGUGAUUCUGGCUGUACCAACGAGGACCGGUACGGCCGCCACUCGAAUAAACAUGAGGAUCACCCAUGUACAAAU”, the “apparent Kd” value came out at 24.6 nM under setting [3] and 21.6 nM under setting [4].

As for “GGAGUAGGAAACUAUUCCAAUCCUCGUGAACGAGGACCGGUACGGCCGCCACUCGAUAAAUAAAUACAUGAGGAUCACCCAUGUA”, the “apparent Kd” value reads like this: under setting [1], 24.4 nM; under setting [2], 50.2 nM.

Regarding “GGGACAUGAGGAUCACCCAUGUACCGGUCCCGAGGACCGGUACGGCCGCCACUCGAUGACCUCAUAGUCUGCCUGAGCAGCAGAC”, the “apparent Kd” value by setting is: under setting [3], 41.3 nM; under setting [4], 119 nM.

As for “AGCACGGUGAUGGUAGCCGGACGAUAAGUACGAGGACCGGUACGGCCGCCACUCGAAGUCCUACGACAUGAGGAUCACCCAUGUA”, the “apparent Kd” value by setting is: under setting [3], 33.2 nM; under setting [4], 37.9 nM.

Consider “GUUGGACUUUCGGCCGCCACUGAGAGAGUCAUGUGAACAUGAGGAUCACCCAUGUAAUAUAUAUACAGGACCGGGAGGGUUGUAA”, for which the “apparent Kd” value came to 13.3 nM under setting [1] and 9.9 nM under setting [2].

Regarding “UAAACUACACAUGAGGAUCACCCAUGUGGCCGAGGACCGGUACGGCCGCCACUCGUGUGUUAAUAAAAGAACUGCAAGGUUCUUC”, the “apparent Kd” value runs as follows: under setting [3], 174 nM; under setting [4], 73.1 nM.

On to “GCUAGGUCUACGGCCGCCACUAGACAUGGGUAAGACAUGAGGAUCACCCAUGUACUACGAGUGCAUAGGACCGGGUAGACCUAGC”, for which the “apparent Kd” value turned out to be 326 nM under setting [3] and 53.5 nM under setting [4].

In the case of “CAUGGCUGUGCGGCCGCCACUGGCUCAUCCUGCAUUACAUGAGGAUCACCCAUGUUGCGGCCUCCCAGGACCGGGCAUAGCCUGA”, the “apparent Kd” value stood at 300 nM under setting [3] and 139 nM under setting [4].

Take “GGUAACUCUACGGCCGCCACUGAACAUGAGGAUCACCCAUGUAAUGUUCAGAUUUUUUUUUUUUACAGGACCGGGUAGUGUUACC”: the “apparent Kd” value by setting is: under setting [3], 178 nM; under setting [4], 118 nM.

Regarding “UCGUGCAGAGCGGCCGCCACUGUAUUGCGUGCGGAUGACGGAACAUGAGGAUCACCCAUGUUGUUUAGGACCGGGCUUGCCACCA”, the “apparent Kd” value is, setting by setting: under setting [1], 12.7 nM; under setting [2], 13.9 nM.

On to “CUAGACUGUGCGGCCGCCACUGGCUCAUCCUGCAUUACAUGAGGAUCACCCAUGUUGCGGCCUCCCAGGACCGGGCAUAGUCUGC”, for which the “apparent Kd” value came out at 329 nM under setting [3] and 105 nM under setting [4].

As to “CAUGUGAAAAUAAGAAGAAGAAGAAUAAAUCGAGGACCGGUACGGCCGCCACUCGUCGAAUCACAUGAGGAUCACCCAUGUAGCC”, the “apparent Kd” value reads like this: under setting [1], 65.1 nM; under setting [2], 50.9 nM.

For “AGGUACGGAAUCCUCAUGUAGUCGUACCAACGAGGACCGGUACGGCCGCCACUCGAAUAAACAUGAGGAUCACCCAUGUAAUAAU”, the “apparent Kd” value is 34.4 nM under setting [3] and 19.7 nM under setting [4].

Consider “AAGCGGGCGACGGCCGCCACUUGCCUGUAAUUAGAGAAGGCACAUGAGGAUCACCCAUGUCCCGCAAGGACCGGGUUGCCUCACU”, for which the “apparent Kd” value under setting [3] stood at 417 nM and the “apparent Kd” value under setting [4] was found to be 84.5 nM.

Turning to “UGUGUAAUUGUCUGGUAGAUUUAUUUUUUUCGAGGACCGGUACGGCCGCCACUCGUUAUUUACAUGAGGAUCACCCAUGUUAGCU”, the “apparent Kd” value was found to be 12.9 nM under setting [1] and 12.9 nM under setting [2].

For the sequence “GUGCCGCAUUCACAUGAGGAUCACCCAUGUCGAGGACCGGUACGGCCGCCACUCGACGUGCUUACAGGUCCUUUAAGGCCCAAUA”, the “apparent Kd” value worked out at 92.8 nM under setting [1] and 43.8 nM under setting [2].

As to “ACUUCGCAUAGGAAAACUAUGUGAAGAAAUCGAGGACCGGUACGGCCGCCACUCGUCCUCAACAUGAGGAUCACCCAUGUAAUAA”, the “apparent Kd” value by setting is: under setting [1], 20.1 nM; under setting [2], 37.8 nM.

Regarding “GCUACAUGAGGAUCACCCAUGUAUGCGAGCCGAGGACCGGUACGGCCGCCACUCGCUUAACAUGAGGAUCACCCAUGUUGCUCGG”, the “apparent Kd” value under setting [3] is 40.9 nM and the “apparent Kd” value under setting [4] was 43.6 nM.

Turning to “UUCUUUAAGUCGGCCGCCACUGAAACAUGAGGAUCACCCAUGUAAAUUUGGGAGUAGUUAUAUUACAGGACCGGGACUAUAGUAA”, the “apparent Kd” value reads like this: under setting [1], 41.5 nM; under setting [2], 83 nM.

Turning to “GGCACAUAGUCGGCCGCCACUAGAAUAAGAUGGAAUAACAUGAGGAUCACCCAUGUAAAAGGGACUAGGACCGGGACUAUGUGCC”, the “apparent Kd” value runs as follows: under setting [1], 13.7 nM; under setting [2], 11.9 nM.

Turning to “GUGUACAUGAGGAUCACCCAUGUCGAGUUACGAGGACCGGUACGGCCGCCACUCGGCGGCUCGACACGGAUAGCGAUGCGUUGCU”, the “apparent Kd” value is, setting by setting: under setting [1], 43.6 nM; under setting [2], 110 nM.

Take “GGUAUGUAUUCGGAAACGAAUGCAUACCAACGAGGACCGGUACGGCCGCCACUCGGGCCGUGAUCACAUGAGGAUCACCCAUGUA”: the “apparent Kd” value under setting [1] is 40.2 nM and the “apparent Kd” value under setting [2] worked out at 92.7 nM.

As to “AAUACCGGUCCUCGAGGGUGAUCCUCAUGACGAGGACCGGUACGGCCGCCACUCGAUAACAUGAGGAUCACCCAUGUAAUCGAGU”, the “apparent Kd” value under setting [1] was 59 nM and the “apparent Kd” value under setting [2] came to 56.4 nM.

Take “AGCAACAAGUCGGCCGCCACUCAUUUAACAUGAGGAUCACCCAUGUGAAUAACAUGAUUGUAAUAGAGGACCGGGACAGUUGCAU”: the “apparent Kd” value by setting is: under setting [3], 62.5 nM; under setting [4], 31 nM.

As to “AACAUGAGGAUCACCCAUGUCCCAUGUGAACGAGGACCGGUACGGCCGCCACUCGAAUGAGGCGGCACAUGAGGAUCACCCACAU”, the “apparent Kd” value runs as follows: under setting [3], 131 nM; under setting [4], 196 nM.

In the case of “ACGUGGAAAAUUUGUGGUGCUGCCUCAGGCCGAGGACCGGUACGGCCGCCACUCGUACAUGAGGAUCACCCAUGUCGAGUCACUG”, the “apparent Kd” value is, setting by setting: under setting [1], 25.4 nM; under setting [2], 22.2 nM.

Take “AGAUUCGACACGGCCGCCACUUGUGGUGGAUUAUCCUGUGUCGAACAUGAGGAUCACCCAUGUACAAGGACCGGGUGUUGAGUCU”: the “apparent Kd” value is, setting by setting: under setting [1], 136 nM; under setting [2], 73.9 nM.

“CACAGUGCGAAAUUGAAACCGCACGAUCCUCGAGGACCGGUACGGCCGCCACUCGCGCGGGUCGUACAUGAGGAUCACCCAUGUC”: the “apparent Kd” value came to 262 nM under setting [3] and 371 nM under setting [4].

For the sequence “CUCAUCCACGCGGCCGCCACUAUAUUGUGGUGUGAAUGUGACGUAUUACAUGAGGAUCACCCAUGUAGGACCGGGCGUGGAUGAG”, the “apparent Kd” value came to 75.4 nM under setting [1] and 168 nM under setting [2].

For “UAUCGUCAGACGGCCGCCACUAGUACAUGAGGAUCACCCAUGUAGGUCCUAGAUUCCUCAUGAUCUAGGACCGGGUCUGACGAAU”, the “apparent Kd” value was found to be 39 nM under setting [1] and 23 nM under setting [2].

Turning to “GGUUACUCUACGGCCGCCACUGAAAAGUAAAUAUUAAUGUACAUGACAUGAGGAUCACCCAUGUACAGGACCGGGUAGUGUAACC”, the “apparent Kd” value reads like this: under setting [3], 84.2 nM; under setting [4], 21.5 nM.

For “UUAUAAGUACCGGUCCUCAGAUCCUCAUGACGAGGACCGGUACGGCCGCCACUCGAAACAUGAGGAUCACCCAUGUAAUAACACU”, the “apparent Kd” value came to 23.1 nM under setting [1] and 19.9 nM under setting [2].

Take “AGUUCCAGGUCGGCCGCCACUGGCGUGGCCGGUCCUCGGACUUACAUGAGGAUCACCCAUGUGAACAGGACCGGGACCGCAUGGG”: the “apparent Kd” value worked out at 36.9 nM under setting [1] and 28.7 nM under setting [2].

Consider “UAGUUGUAGUCGGCCGCCACUGUGAGCAUGGUUAACAUGAGGAUCACCCAUGUCCCGUACUAUAACAGGACCGGGACGUAGUUGC”, for which the “apparent Kd” value was 48.1 nM under setting [3] and 22.9 nM under setting [4].

In the case of “AACAUGAGGAUCACCCAUGUCCCAUGUGAACGAGGACCGGUACGGCCGCCACUCGACCGAGGCGGCACAUGAGGAUCACCCACAU”, the “apparent Kd” value is, setting by setting: under setting [3], 234 nM; under setting [4], 608 nM.

As to “GGUGUAAUUGACUCUUUGUUUUAUUUGUAACGAGGACCGGUACGGCCGCCACUCGAUAUUCACAUGAGGAUCACCCAUGUUAGCU”, the “apparent Kd” value under setting [1] was 20.1 nM and the “apparent Kd” value under setting [2] was determined as 20.4 nM.

“AACGAGUGGCGGCCAUUGGGUGAUCCUCUACGAGGACCGGUACGGCCGCCACUCGAUAACAUGAGGAUCACCCAUGUGCCGAUAA”: the “apparent Kd” value by setting is: under setting [1], 124 nM; under setting [2], 133 nM.

In the case of “GGCACAUAGUCGGCCGCCACUAGUGGGAAAUGGGAGAACAUGAGGAUCACCCAUGUAGCGUAGCCUAGGACCGGGACUAUGUGCC”, the “apparent Kd” value is, setting by setting: under setting [1], 160 nM; under setting [2], 156 nM.

In the case of “UGUCAGCGAAAGUUGACAUGUUGAACCGGUCGAGGACCGGUACGGCCGCCACUCGAUCUCUCGUACAUGAGGAUCACCCAUGUCG”, the “apparent Kd” value under setting [3] turned out to be 11.5 nM and the “apparent Kd” value under setting [4] amounted to 10.7 nM.

In the case of “GGUUACUCUACGGCCGCCACUGUAAAGUAAAGAUACCUGUACAUGACAUGAGGAUCACCCAUGUACAGGACCGGGUAGUGUAACC”, the “apparent Kd” value runs as follows: under setting [3], 545 nM; under setting [4], 232 nM.

For “AAAAUAAAAUAAAAGGUGGAAAUAAGGCGGCGAGGACCGGUACGGCCGCCACUCGCGUACAUGAGGAUCACCCAUGUCUGAAAAU”, the “apparent Kd” value worked out at 22.4 nM under setting [3] and 27.4 nM under setting [4].
